Assay outcomes from PubChem BioAssay.
Shown are actives, neighbours in structure and some others; about 3.7% of the full set was active somewhere.
hERG protect: shields human hERG channel from block by proarrhythmic agents; Q12809; CHO-hERG, FluxOR thallium flux, dofetilide IC70 present; activation (rescue from dofetilide block), less the hit threshold, % at 10 µM; 0.51% of 310,000 active; AID 1511;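 active means activation above the mean of controls blocked by dofetilide plus 5 SD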;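 further: thallium influx through hERG after potassium depolarization seen as dye fluorescence rise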
KCNK3 block: human KCNK3 channel inhibition, primary screen | O14649 | CHO-KCNK3 thallium flux, FluxOR fluorescence; active compounds read low | B-score at 10 µM | 0.84% of 340,000 active | AID 602410;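 active means B-score under library mean minus 4 SD, starting fluorescence ratio at most library mean plus 5 SD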;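 further: more negative B-score means stronger inhibition of thallium flux through KCNK3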
Kir21 inh: blocks the mouse Kir2.1 inward-rectifier potassium channel; 0.85% of 310,000 active; HEK293-Kir2.1, FluxOR thallium flux fluorescence; active compounds read low; B-score at 10 µM; AID 1672; P35561;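 active means fluorescence ratio B-score at or below minus 3 SD of library scores, with starting-brightness B-score within 2 SD, cut at about -4.2 in these data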;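 further: channel flux triggered by added potassium and thallium sulfate stimulus; B-score of peak minus minimum fluorescence over baseline after thallium stimulus; more negative B-score means stronger Kir2.1 block with less thallium influx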
KCNQ1 pot: potentiates or activates the human KCNQ1 potassium channel. 0.35% of 310,000 active. AID 2648. B-score at 10 µM. CHO-K1 KCNQ1, thallium flux FluxOR fluorescence; active compounds read high. P51787;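 active means fluorescence ratio B-score, a plate-corrected score, at least three library SD, with initial intensity B-score within 5 SD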
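Test system: CHO-K1 cells stably expressing KCNQ1 / Medium: assay buffer / Also added: depolarizing K+/Tl+ stimulus, K2SO4 and Tl2SO4 each 12.5 mM in 5x stock / Incubation: 90 min dye loading and 20 min compound exposure, both at room temperature / Signal: thallium influx via FluxOR fluorescence, kinetic imaging / Evaluation: B score of baseline-normalized fluorescence ratio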
KCNQ1 block: blocks the human KCNQ1 potassium channel; CHO-K1 KCNQ1, FluxOR thallium flux fluorescence; active compounds read high; B-score at 10 µM; AID 2642; 1.3% of 310,000 active;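 active means compounds whose thallium flux B-score, printed positive for inhibition, exceeds three library SD while starting fluorescence stays within three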;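 further: channel opened by potassium depolarization with thallium stimulus after 20 min compound exposure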
KCNK9 block: human KCNK9 channel inhibition. Q9NPC2. 1.2% of 310,000 active. AID 488922. B-score at 10 µM. HEK293 KCNK9, FluxOR thallium flux fluorescence; active compounds read low;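 active means ratio B-score over 3 SD below the library mean, with starting fluorescence within 5 SD of its mean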;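 further: negative B-score means less thallium flux so channel inhibition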
Target sequence (Q9NPC2 whole entry, looked up): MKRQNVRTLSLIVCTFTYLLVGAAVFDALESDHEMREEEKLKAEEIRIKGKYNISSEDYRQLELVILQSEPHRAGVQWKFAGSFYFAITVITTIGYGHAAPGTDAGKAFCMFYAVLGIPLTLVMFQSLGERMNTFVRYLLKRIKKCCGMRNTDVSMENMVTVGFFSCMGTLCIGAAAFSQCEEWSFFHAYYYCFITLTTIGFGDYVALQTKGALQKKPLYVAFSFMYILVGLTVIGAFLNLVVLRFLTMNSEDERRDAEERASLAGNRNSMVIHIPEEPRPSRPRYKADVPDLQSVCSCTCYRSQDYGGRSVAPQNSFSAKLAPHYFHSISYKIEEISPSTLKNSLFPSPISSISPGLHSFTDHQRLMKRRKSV
KCNK3 confirm: confirmation of human KCNK3 two-pore domain potassium channel inhibitors; CHO-KCNK3 thallium flux, FluxOR fluorescence; 0% buffer, 100% carvedilol maximal block; shares compounds with KCNK3 block; ratio percent of control, % at 10 µM; 99% of 2,400 active;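 active means ratio percent of control, averaged over triplicates, above buffer control mean plus 5 SD, cut at about 64% in these data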;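 further: ratio is the fluorescence rise from min to max over baseline after thallium stimulus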
KCNK3 noninduced: counter-screen for KCNK3 inhibitors: effect in non-induced cells | 40% of 2,400 active | shares compounds with KCNK3 block | non-induced KCNK3 parental cells, FluxOR thallium flux; active compounds read low | thallium flux ratio (lower = more inhibition) at 10 µM;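 active means thallium flux ratio, averaged over three wells, more than 5 SD below the buffer control mean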;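 further: host cells are CHO cells without KCNK3 induction; ratio is peak minus trough fluorescence over baseline then normalized to buffer controls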
Starred values were filed as active, the others as inactive; i = inactive; nt = not tested or not shown.

SMILES	hERG protect	KCNK3 block	Kir21 inh	KCNQ1 pot	KCNQ1 block	KCNK9 block	KCNK3 confirm	KCNK3 noninduced
CCOc1ccc(NC(=O)CCCN2C(=O)C(c3ccccc3)Oc3cccnc32)cc1 (stereo not drawn)	-6	i	0.39	i	i	i	nt	nt
Clc1cccc(Cl)c1CN1CCN(c2ncccn2)CC1	-6	i	-0.31	i	i	i	nt	nt
COC(=O)C1=C(C)N=C2SC(C)C(=O)N2C1c1ccc(C(=O)OC)cc1 (stereo not drawn)	0	-8.7*	-0.93	i	i	i	106*	i
Cc1ccc(C2C(C#N)=C(N)Oc3cc(C)oc(=O)c32)o1 (stereo not drawn)	-13	i	-0.74	i	i	i	nt	nt
Cc1ccc(Nc2nc(-c3ccccc3)cs2)nc1	-5	i	0.9	i	i	i	nt	nt
CCN1C=C(Cc2ccc(F)cc2)C2=C(C1)C(c1ccc(F)cc1)C(C#N)=C(N)O2 (stereo not drawn)	-12	-9.7*	-1.6	i	i	i	110*	i
O=C(Nc1ccc2nc(-c3cccs3)[nH]c2c1)c1ccco1	-10	-10*	1.7	i	i	i	81*	i
CC(=O)c1ccc(NC(=O)C(C)OC(=O)c2ccc(Br)o2)cc1 (stereo not drawn)	nt	i	nt	nt	nt	nt	nt	nt
CC(C)(C)NC(=O)c1ccc(Sc2ccccc2)c([N+](=O)[O-])c1	-9	-9*	1.4	i	i	i	119*	i
Cc1cc(NC(=O)c2cncc(Br)c2)ccc1NC(=O)c1cc2ccccc2o1	-2	i	-0.59	i	i	i	nt	nt
COc1cc2c(cc1NC(=O)c1ccc(C(C)(C)C)cc1)CCCC2	1	-10*	0.72	i	i	i	105*	i
COc1cc(C(=O)NC(C)C2CC3CCC2C3)ccc1OC(F)F (stereo not drawn)	nt	-12*	nt	nt	nt	nt	110*	0.12*
CCOc1cc(/C=N/NC(=O)CN2CCOCC2)ccc1OCc1ccc(Cl)cc1	-5	-11*	-1.1	i	i	i	0	i
FC(F)Sc1ccc(NC(=S)NC2CCCC2)cc1	-6	-11*	-1.1	i	i	i	113*	i
COc1ccccc1NC(=O)C(C)OC(=O)CCCc1c[nH]c2ccccc12 (stereo not drawn)	-14	-10*	-0.39	i	i	-7.2*	104*	i
COc1ccc(N2CCN(C(=O)Cc3cccs3)CC2)cc1	3	-9.5*	-0.15	i	i	i	75*	i
O=C(c1ccc(N2CCCCC2)c([N+](=O)[O-])c1)N(Cc1ccccc1)c1ccccn1	-18	i	-1.2	i	i	i	nt	nt
CCOC(=O)COc1nc(-c2ccc(Cl)cc2)cc(-c2ccco2)c1C#N	0	i	-0.23	i	i	i	nt	nt
COc1ccc(N(CC(=O)N2CCN(c3ccccc3)CC2)S(=O)(=O)c2ccc(C)cc2)cc1	-9	i	-0.3	i	i	i	nt	nt
CC1=C(C(=O)OC(C)C)C(c2cn(-c3ccccc3)nc2-c2cccs2)NC(=O)N1 (stereo not drawn)	-8	-9.5*	1.3	i	i	i	87*	i
CCN1C(=O)/C(=C\c2ccncc2)SC1=S	-3	i	-0.66	i	i	i	nt	nt
O=C(OCC(=O)c1cccs1)c1ccccc1	-12	i	0.23	i	i	i	nt	nt
N#C/C(=C\c1ccc(Sc2ccccc2)o1)c1nc2ccccc2[nH]1	-11	i	-0.31	i	i	i	nt	nt
Cc1ccsc1C(=O)OCC(=O)N(C)c1c(N)n(Cc2ccccc2)c(=O)[nH]c1=O	-4	i	-0.39	i	i	i	nt	nt
COc1ccc(OC)c2c1sc(=NC(=O)C1COc3ccccc3O1)n2C (stereo not drawn)	-10	-9.6*	-0.44	i	i	i	108*	i
SMILES	hERG protect	KCNK3 block	Kir21 inh	KCNQ1 pot	KCNQ1 block	KCNK9 block	KCNK3 confirm	KCNK3 noninduced
Cc1ccc(C)c(NC(=S)NCc2ccc3[nH]c4c(c3c2)CCCC4)c1	-7	-13*	0.01	i	i	i	120*	0.14*
COc1ccc(NS(=O)(=O)c2cccc(C(=O)NNC(=O)CN3C(=O)NC(C)(C)C3=O)c2)cc1	-14	i	1.5	i	i	i	nt	nt
COCCN(C(=S)Nc1cc(C)cc(C)c1)C(C)c1ccco1 (stereo not drawn)	-9	-9*	-0.79	i	i	i	85*	i
Cc1ccc(NC(=O)CNc2cccc(S(=O)(=O)N3CCCCC3)c2)cc1F	-17	i	-3.2	i	i	-7.6*	96*	i
CCCc1cc(C(=O)Cc2ccc(C(=O)OCC)o2)c(O)cc1O	-3	-11*	-2.8	i	i	-17*	104*	0.13*
COc1ccc(-c2csc(/C(C#N)=C\c3ccc(O)c([N+](=O)[O-])c3)n2)cc1OC	-29	-10*	-0.01	i	i	i	116*	0.14*
COc1ccc(NC(=O)N(C)C[C@H]2Oc3ccc(NC(=O)Cc4ccccc4)cc3CC(=O)N([C@H](C)CO)C[C@H]2C)cc1	nt	i	nt	nt	nt	nt	nt	nt
COC(=O)C1CN(C(=O)COc2ccc(C)cc2)c2ccccc2O1 (stereo not drawn)	-12	i	-0.71	i	i	i	nt	nt
O=C(COc1cccc(NC(=O)c2cccc([N+](=O)[O-])c2)c1)c1ccc(Br)cc1	-3	-11*	0.47	i	i	i	96*	0.15*
CC1CC(Nc2ccccc2)c2ccccc2N1C(=O)c1ccco1 (stereo not drawn)	-10	-13*	-3.2	i	i	i	115*	i
COc1cc(CC(=O)N(C)CC(=O)Nc2ccc(Cl)c(C(F)(F)F)c2)cc(OC)c1OC	-8	-9.2*	0.56	i	i	i	113*	i
CCOc1cc(C(=S)N2CCOCC2)ccc1OC(=O)c1cccc(C)c1	-3	-9.1*	1.1	i	i	i	114*	i
O=C(CCC(=O)N1CCN(c2ccc(Cl)c(Cl)c2)CC1)c1ccccc1	-7	i	-1.6	i	i	i	nt	nt
COCCN(Cc1cc2cc(C)cc(C)c2nc1Cl)C(=O)Nc1ccccc1	-5	i	0.04	i	i	i	nt	nt
COc1cccc(NC(=O)COC(=O)c2c3c(nc4ccccc24)CCC(C)C3)c1 (stereo not drawn)	-22	-10*	-1.4	i	i	i	96*	i
CCOC(=O)C1=C(COC(=O)c2nc(Cl)ccc2Cl)NC(=O)NC1C (stereo not drawn)	nt	i	nt	nt	nt	nt	nt	nt
